Experimental data from ChEMBL document CHEMBL4411305, “5-Aminothiophene-2,4-dicarboxamide analogues as hepatitis B virus capsid assembly effectors” (Eur J Med Chem, 2019).
pEC50: −log10 of the molar value. ≈ marks a conversion by molar mass, not a printed value. Calls of active or inactive are those of the source. No rule for the calls is given here.

Key:
[1] = system: Hepatitis B virus; test: Binding affinity to HBV dimeric capsid protein C150 mutant expressed in Escherichia coli BL21 (DE3) at 20 uM by Sypro orange staining based RT-PCR analysis
[2] = system: HepG2; test: Cytotoxicity against human HepG2 cells assessed as reduction in cell viability incubated for 2 days prior to compound washout followed by compound redosing and measured after 2 days by XTT assay; type: cell-based; settings: hepg2, 48 h
[3] = Intrinsic clearance in human liver microsomes assessed as glucuronidation per mg protein at 1 uM in presence of UDPGA by LC-MS/MS analysis; type: ADME, Microsome
Summary of the method: (§1)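 Glucuronidation: typically 1 μM compound with 0.5 mg/mL microsomal protein, alamethicin 50 μg/mg protein, 1 mM MgCl2, 5 mM UDPGA in 0.1 M potassium phosphate pH 7.4, 37 °C; timed aliquots quenched in acetonitrile; LC-MS/MS gives CLint (μl/min/mg protein); triplicate; 7-hydroxycoumarin positive control.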

[4] = Intrinsic clearance in mouse liver microsomes assessed as NADPH-dependent metabolism per mg protein at 1 uM in presence of NADPH by LC-MS/MS analysis; type: ADME, Microsome
[5] = Intrinsic clearance in mouse liver microsomes assessed as glucuronidation per mg protein at 1 uM in presence of UDPGA by LC-MS/MS analysis; type: ADME, Microsome; summary of the method: as §1
[6] = Intrinsic clearance in human liver microsomes assessed as NADPH-dependent metabolism per mg protein at 1 uM in presence of NADPH by LC-MS/MS analysis; type: ADME, Microsome
[7] = Stability in Dulbecco's phosphate buffered saline assessed as parent compound remaining at 1 uM after 24 hrs by LC-MS/MS analysis; type: physicochemical; settings: read-out: Stability
Summary of the method: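 Compound, typically 1 μM final, incubated in DPBS at 37 °C in triplicate; samples at 0, 1, 3, 6, 24 h quenched with 3 volumes acetonitrile containing internal standard; parent measured by LC-MS/MS.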

[8] = Thermodynamic aqueous solubility in Dulbecco's phosphate buffered saline using solid sample incubated for 72 hrs under shaking condition by LC-MS/MS analysis; type: physicochemical; settings: read-out: Therm_solubility
[9] = Half life in human plasma at 1 uM by LC-MS/MS analysis; type: ADME, cell-free
[10] = Half life in mouse plasma at 1 uM by LC-MS/MS analysis; type: ADME, cell-free
[11] = Protein binding in mouse plasma at 5 uM incubated for 5 hrs by LC-MS/MS-based equilibrium dialysis method; type: ADME, cell-free
Summary of the method: (§2)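 Equilibrium dialysis in duplicate: compound spiked at 5 μM into normal human or mouse plasma, dialyzed against DPBS 5 h at 37 °C; both chambers sampled and quenched in acetonitrile with internal standard; LC-MS/MS gives percent bound.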

[12] = Protein binding in human plasma at 5 uM incubated for 5 hrs by LC-MS/MS-based equilibrium dialysis method; type: ADME, cell-free; summary of the method: as §2
[13] = system: Hepatitis B virus; test: Antiviral activity against HBV infected in human HepAD38 cells assessed as reduction in total DNA production incubated for 2 days prior to compound washout followed by compound redosing and measured after 2 days by dot-blot analysis; type: functional, organism-based
Summary of the method: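 HepAD38 cells seeded at 3 × 10^4/well in tetracycline medium; next day washed twice with PBS and given tet-free complete medium with 2-fold serial dilutions, 1% final DMSO, replaced with fresh compound medium after 2 days. After 2 more days cells lysed (NP-40), DNA alkali-denatured, dot-blotted, probed with DIG-labelled HBV probe; chemiluminescence densitometry, variable-slope fit; mean ± SD of ≥2 experiments.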

[14] = Oral bioavailability in CD-1 mouse at 10 mg/kg by LC-MS/MS analysis; type: ADME, organism-based; settings: in vivo
Summary of the method: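 Male CD-1 mice (25–35 g), n = 4 per route; typical doses 2 mg/kg IV and 10 mg/kg PO in DPBS with up to 42% 2-hydroxypropyl-β-cyclodextrin; serial saphenous blood to 24 h (8 points); plasma by LC-MS/MS; non-compartmental analysis; F = (AUCpo/AUCiv)×(Doseiv/Dosepo).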

SMILES | Activity [1] | CC50 [2] [µM] | pEC50 [13] | further results
Cc1c(C(=O)Nc2ccccc2)sc(NC(=O)c2csc([N+](=O)[O-])c2)c1C(N)=O | Active | > 100 | – | –
Cc1c(C(=O)Nc2ccc(Cl)c(C(F)(F)F)c2)sc(N)c1C(N)=O | Active | 72 | – | –
Cc1c(C(=O)Nc2ccccc2)sc(NC(=O)c2cn[nH]c2)c1C(N)=O | Active | > 100 | – | –
NC(=O)c1c(N)sc2c1CCCC2 | inactive | – | – | –
CCOC(=O)c1c(N)sc(C(=O)Nc2ccc(F)c(C)c2)c1C | Active | > 100 | – | –
Cc1c(C(=O)Nc2ccccc2)sc2[nH]c(CS(=O)(=O)c3ccccc3)nc(=O)c12 | inactive | – | – | –
Cc1c(C(=O)Nc2ccc(F)c(C#N)c2)sc(N)c1C(N)=O | Active | > 100 | – | intrinsic clearance (CLint) [3]: 0.1 µL/min; intrinsic clearance per mg protein [4]: 4.2 µL/min; intrinsic clearance (CLint) [5]: 2 µL/min; Microsomal intrinsic clearance [6]: 2.4 µL/min; remaining at 24 h, 1 µM [7]: > 90%; solubility thermodynamic at 72 h [8]: 6.7 µM (≈ 2.13 µg/mL); t1/2 [9]: > 24 h; t1/2 [10]: > 24 h; PPB [11]: 69%; PPB [12]: 80%
Cc1c(C(=O)Nc2ccc(F)c(Cl)c2)sc(N)c1C(N)=O | Active | > 100 | 6.51 | intrinsic clearance (CLint) [3]: < 0.1 µL/min; intrinsic clearance per mg protein [4]: 28 µL/min; intrinsic clearance (CLint) [5]: 1.6 µL/min; Microsomal intrinsic clearance [6]: 7.6 µL/min; remaining at 24 h, 1 µM [7]: > 90%; solubility thermodynamic at 72 h [8]: 31 µM (≈ 10.2 µg/mL); t1/2 [9]: > 24 h; t1/2 [10]: > 24 h; PPB [11]: 90%; PPB [12]: 94%
Cc1c(C(=O)Nc2ccccc2)sc(NC(=O)c2cc(Cl)cc(Cl)c2)c1C(N)=O | Active | 49.5 | – | –
Cc1c(C(=O)Nc2ccc(F)c(F)c2)sc(N)c1C(=O)Nc1ccc(F)c(F)c1 | Active | 17 | – | –
Cc1c(C(=O)Nc2ccccc2)sc(-n2cnnn2)c1C(N)=O | inactive | – | – | –
Cc1c(C(=O)Nc2ccccc2)sc(N)c1C(=O)NCc1ccc(C(F)(F)F)cc1 | Active | – | < 5.00 | –
Cc1c(C(=O)Nc2ccccc2)sc(NC(=O)c2nccs2)c1C(N)=O | Active | > 100 | – | –
CCOC(=O)C1=C(C)NC(c2ncccc2F)=NC1c1ccc(F)cc1Cl (stereo not drawn) | Active | > 100 | 6.39 | –
Cc1c(C(=O)Nc2ccccc2)sc(N)c1C#N | inactive | – | – | –
COc1ccc(CNC(=O)c2c(N)sc(C(=O)Nc3ccccc3)c2C)cc1 | Active | – | < 5.00 | –
Cc1c(C(=O)Nc2ccc(C(F)(F)F)cc2)sc(N)c1C(N)=O | inactive | – | – | –
Cc1c(C(=O)Nc2ccccc2)sc2[nH]c(Cc3ccccc3)nc(=O)c12 | inactive | – | – | –
O=C(N/C(C(=O)N1CCCCC1)=C(\Cl)c1ccccc1)c1ccccc1 | Active | 61 | 5.32 | –
O=C(Nc1ccc(F)c(F)c1)c1cc(S(=O)(=O)NC2CCCC2)ccc1F | Active | 17 | 6.60 | –
Cc1c(C(=O)Nc2ccc(F)c(F)c2)sc(N)c1C#N | Active | > 100 | 5.00 | –
Cc1c(C(=O)Nc2ccccc2)sc2[nH]c(-c3ccc(F)c(F)c3)nc(=O)c12 | inactive | – | – | –
CC(C)Cc1sc(-c2nccs2)nc1C(=O)NCc1ccc(F)cc1 | Active | 29 | 5.00 | –
Cc1c(C(=O)Nc2ccc(F)c(F)c2)sc(N)c1C(=O)Nc1ccc(Cl)cc1 | Active | – | < 5.00 | –
Cc1cc(NC(=O)c2sc(N)c(C(N)=O)c2C)ccc1Cl | Active | > 100 | 5.77 | –
Cc1c(C(=O)NCc2ccccc2)sc(N)c1C(N)=O | Active | – | 5.00 | –
Cc1c(C(=O)Nc2ccc(C#N)cc2)sc(N)c1C(N)=O | inactive | – | – | –
Cc1c(C(=O)Nc2ccc(F)c(C(F)F)c2)sc(N)c1C(N)=O | Active | > 100 | – | intrinsic clearance (CLint) [3]: 3.2 µL/min; intrinsic clearance per mg protein [4]: 22 µL/min; intrinsic clearance (CLint) [5]: 10 µL/min; Microsomal intrinsic clearance [6]: 5.8 µL/min; remaining at 24 h, 1 µM [7]: > 90%; solubility thermodynamic at 72 h [8]: 9.5 µM (≈ 3.26 µg/mL); F ([14]; mouse): 25%; t1/2 [9]: > 24 h; t1/2 [10]: > 24 h; PPB [11]: 82%; PPB [12]: 89%

SMILES | Activity [1] | CC50 [2] [µM] | pEC50 [13] | further results
Cc1cc(NC(=O)c2c(N)sc(C(=O)Nc3ccccc3)c2C)ccc1F | Active | 40 | – | –
Cc1cc(NC(=O)c2sc(N)c(C(=O)Nc3ccc(F)c(C)c3)c2C)ccc1F | inactive | – | – | –
Cc1c(C(=O)Nc2ccc(F)c(C(F)(F)F)c2)sc(N)c1C(N)=O | Active | > 100 | – | –
NC(=O)c1c(N)sc2c1CCCN2C(=O)c1ccccc1 | inactive | – | – | –
Cc1cc(NC(=O)c2sc(N)c(C(N)=O)c2C)ccc1Br | Active | 107 | – | bioavailability ([14]; CD-1, mouse): 46%
COc1ccc(NC(=O)c2sc(N)c(C(N)=O)c2C)cc1 | Active | – | 5.00 | –
Cc1ccc(NC(=O)c2sc(N)c(C(N)=O)c2C)cc1 | inactive | – | < 5.00 | –
Cc1c(C(=O)Nc2cc(F)c(F)c(Cl)c2)sc(N)c1C#N | inactive | – | – | –
Cc1cc(NC(=O)c2sc(N)c(C#N)c2C)ccc1F | Active | 96 | – | –
Cc1c(C(=O)Nc2ccccc2)sc(N)c1C(=O)NC1CCCC1 | inactive | – | < 5.00 | –
Cc1c(C(=O)Nc2ccc(F)c(F)c2)sc(N)c1C(=O)NC1CCCC1 | Active | – | < 5.00 | –
Cc1c(C(=O)Nc2ccccc2)sc(N)c1C(=O)NC1CC1 | inactive | – | < 5.00 | –
Cc1c(C(=O)Nc2ccccc2)sc(NC(=O)N2CCOCC2)c1C(N)=O | inactive | – | – | –
Cc1c(C(=O)Nc2ccccc2)sc(NC(=O)c2ccc(S(C)(=O)=O)cc2)c1C(N)=O | Active | > 100 | – | –
Cc1nc(=O)c2c(C)c(C(=O)Nc3ccccc3)sc2[nH]1 | inactive | – | – | –
Cc1ccc(CC(=O)Nc2sc(C(=O)Nc3ccccc3)c(C)c2C(N)=O)cc1F | Active | > 100 | < 5.00 | –
CCOC(=O)c1c(N)sc(C(=O)Nc2ccccc2)c1C | Active | 76 | < 5.00 | –
Cc1c(C(=O)Nc2ccccc2)sc(N)c1C(=O)Nc1ccccc1 | Active | > 100 | – | –
Cc1ccc(C(=O)Nc2sc(C(=O)Nc3ccccc3)c(C)c2C(N)=O)s1 | Active | > 100 | – | –
Cc1c(C(=O)Nc2ccc(F)c(F)c2)sc(N)c1C(=O)Nc1ccccc1 | Active | 26 | – | –
Cc1c(C(=O)Nc2ccc(F)cc2)sc(N)c1C(N)=O | Active | > 100 | – | –
Cc1c(C(=O)Nc2cc(F)c(F)c(Cl)c2)sc(N)c1C(N)=O | Active | 72 | – | –
Cc1c(C(=O)Nc2ccccc2)sc(N)c1C(=O)NC(C)C | inactive | – | < 5.00 | –
Cc1c(C(=O)Nc2ccccc2)sc(N)c1C(=O)Nc1ccc(F)c(F)c1 | Active | 40 | – | –
NC(=O)c1c(N)sc2c1CCN(C(=O)c1ccccc1)C2 | inactive | – | – | –
Cc1c(C(=O)Nc2ccccc2)sc(NC(=O)c2ccsc2)c1C(N)=O | Active | > 100 | – | –
Cc1c(C(=O)Nc2ccccc2)sc(NC(=O)Cc2ccc(F)c(F)c2)c1C(N)=O | Active | > 100 | 5.00 | –
